# Measurements taken from ChEMBL document CHEMBL4261639, “Cell-Active Small Molecule Inhibitors of the DNA-Damage Repair Enzyme Poly(ADP-ribose) Glycohydrolase (PARG): Discovery and Optimization of Orally Bioavailable Quinazolinedione Sulfonamides” (J Med Chem, 2018).
# Experiments:
# [1] = target: T1, Poly(ADP-ribose) glycohydrolase (Homo sapiens, UniProt Q86W56); assay: Inhibition of PARG in human HeLa cells assessed as induction of MMS-induced PAR chains preincubated for 1 hr followed by MMS addition and measured after 1 hr by Alexofluor 488-conjugated secondary antibody and Hoechst 33342 staining based assay; assay type: cell-based
# Outline: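 Acute (1 h) cell-based proof-of-mechanism assay measuring persistence of PAR chains, i.e. blockade of PARG-mediated PAR degradation, across a dose range. EC50 values are means of at least 4 independent measurements, with standard deviations.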
# [2] = target: T1, Poly(ADP-ribose) glycohydrolase; assay: Inhibition of human full length PARG using Bt-NAD ribosylated PARP1 substrate after 10 mins by TR-FRET assay
# [3] = Clearance in human liver microsomes
# [4] = Clearance in mouse liver microsomes
# [5] = Oral bioavailability in CD1 mouse at 5 mg/kg administered as single dose by LC-MS/MS analysis; assay type: ADME, organism-based; conditions: in vivo
# Outline: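 Male CD-1 mice (n = 2) were dosed orally at a nominal 5 mg/kg, with a separate intravenous group (n = 2) at a nominal 1 mg/kg for comparison.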
# [6] = tested on: PARG (human, full length); assay: Selectivity ratio of cytotoxicity for human HeLa cells to EC50 for human full length PARG; assay type: toxicity, cell-based
# CYP1A = target: T2, CYP1A (Homo sapiens, UniProt P04798+P05177); assay: Inhibition of CYP1A (unknown origin); assay type: ADME, protein assay
# T2 sequence (P04798 whole entry): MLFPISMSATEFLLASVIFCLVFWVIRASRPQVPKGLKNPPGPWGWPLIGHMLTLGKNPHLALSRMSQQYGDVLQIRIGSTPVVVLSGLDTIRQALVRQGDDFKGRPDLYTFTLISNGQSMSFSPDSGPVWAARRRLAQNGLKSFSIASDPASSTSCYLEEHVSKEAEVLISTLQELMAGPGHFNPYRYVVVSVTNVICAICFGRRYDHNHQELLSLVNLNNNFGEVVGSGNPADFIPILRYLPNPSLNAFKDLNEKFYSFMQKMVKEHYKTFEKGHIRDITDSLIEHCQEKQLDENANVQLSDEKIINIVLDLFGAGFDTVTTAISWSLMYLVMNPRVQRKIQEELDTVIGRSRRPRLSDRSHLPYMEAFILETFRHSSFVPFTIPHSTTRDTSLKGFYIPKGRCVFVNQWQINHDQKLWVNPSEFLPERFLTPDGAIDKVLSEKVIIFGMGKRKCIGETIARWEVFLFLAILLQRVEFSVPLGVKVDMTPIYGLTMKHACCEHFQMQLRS
# T2 sequence (P05177 whole entry): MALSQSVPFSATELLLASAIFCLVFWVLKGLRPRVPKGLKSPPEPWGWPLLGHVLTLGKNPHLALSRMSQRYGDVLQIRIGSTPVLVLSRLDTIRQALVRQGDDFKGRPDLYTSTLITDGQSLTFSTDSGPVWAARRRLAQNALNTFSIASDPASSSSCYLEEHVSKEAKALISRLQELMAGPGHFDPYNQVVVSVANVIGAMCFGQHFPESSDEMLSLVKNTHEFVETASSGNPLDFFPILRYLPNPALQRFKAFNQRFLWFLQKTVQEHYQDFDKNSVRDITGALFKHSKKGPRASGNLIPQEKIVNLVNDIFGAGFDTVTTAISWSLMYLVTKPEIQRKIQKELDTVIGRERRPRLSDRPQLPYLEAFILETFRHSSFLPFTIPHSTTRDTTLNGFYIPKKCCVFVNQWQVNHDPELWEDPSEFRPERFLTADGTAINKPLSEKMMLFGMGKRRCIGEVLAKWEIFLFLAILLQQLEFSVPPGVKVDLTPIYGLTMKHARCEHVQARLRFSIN
# [7] = Clearance in CD1 mouse at 1 mg/kg, iv administered as single dose by LC-MS/MS analysis; assay type: ADME, organism-based; conditions: in vivo
# Outline: (§1)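 Male CD-1 mice (n = 2) received a single intravenous dose at a nominal 1 mg/kg.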
# [8] = Efflux ratio of apparent permeability in human Caco2 cells; conditions: Caco-2
# [9] = Volume of distribution in CD1 mouse at 1 mg/kg, iv administered as single dose by LC-MS/MS analysis; assay type: ADME, organism-based; conditions: in vivo; outline: as §1
# Cytochrome P450 2C9 = Cytochrome P450 2C9 (Homo sapiens, UniProt P11712); assay: Inhibition of CYP2C9 (unknown origin); assay type: ADME
# [10] = Apparent permeability across apical to basolateral side in human Caco2 cells; assay type: ADME, cell-based; conditions: Caco-2
# Cytochrome P450 2D6 = Cytochrome P450 2D6 (Homo sapiens, UniProt P10635); assay: Inhibition of CYP2D6 (unknown origin); assay type: ADME
# [11] = Clearance in mouse hepatocytes assessed per million cells
# [12] = AUC in CD1 mouse at 1 mg/kg, iv administered as single dose by LC-MS/MS analysis; assay type: ADME, organism-based; conditions: in vivo; outline: as §1
# Cytochrome P450 2C19 = Cytochrome P450 2C19 (Homo sapiens, UniProt P33261); assay: Inhibition of CYP2C19 (unknown origin); assay type: ADME
# [13] = Solubility of the compound; assay type: physicochemical
# Cytochrome P450 3A4 = Cytochrome P450 3A4 (Homo sapiens, UniProt P08684); assay: Inhibition of CYP3A4 (unknown origin); assay type: ADME
# [14] = Half life in CD1 mouse at 1 mg/kg, iv administered as single dose by LC-MS/MS analysis; assay type: ADME, organism-based; conditions: in vivo; outline: as §1
# [15] = Solubility of the compound by turbidimetric method; assay type: physicochemical
# HeLa = assay: Cytotoxicity against human HeLa cells after 72 hrs by Hoechst 33342 staining based assay; assay type: cell-based
# [16] = Partition coefficient, log D of compound at pH 7.4; assay type: physicochemical; conditions: octanol/water
# [17] = target: T3, ADP-ribosylhydrolase ARH3 (Homo sapiens, UniProt Q9NX46); assay: Inhibition of human full length C-terminus His-tagged ARH3 expressed in Escherichia coli using Bt-NAD ribosylated PARP1 substrate after 30 mins by TR-FRET assay
# T3 sequence (Q9NX46 whole entry): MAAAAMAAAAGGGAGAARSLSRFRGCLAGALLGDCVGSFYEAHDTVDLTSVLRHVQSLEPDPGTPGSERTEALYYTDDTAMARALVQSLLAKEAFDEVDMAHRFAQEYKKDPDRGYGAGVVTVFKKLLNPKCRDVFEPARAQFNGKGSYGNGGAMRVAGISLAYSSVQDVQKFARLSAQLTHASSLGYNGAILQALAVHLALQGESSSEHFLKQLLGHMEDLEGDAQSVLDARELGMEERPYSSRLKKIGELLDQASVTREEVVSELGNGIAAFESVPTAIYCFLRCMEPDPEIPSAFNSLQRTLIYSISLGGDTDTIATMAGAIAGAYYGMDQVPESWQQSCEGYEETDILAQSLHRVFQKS
# [18] = target: Poly [ADP-ribose] polymerase 1 (Homo sapiens, UniProt P09874); assay: Inhibition of human PARP1 expressed in Escherichia coli using activated DNA as substrate after 60 mins by peroxy glow reagent A/B based assay
# Sequence of Poly [ADP-ribose] polymerase 1 (P09874 whole entry): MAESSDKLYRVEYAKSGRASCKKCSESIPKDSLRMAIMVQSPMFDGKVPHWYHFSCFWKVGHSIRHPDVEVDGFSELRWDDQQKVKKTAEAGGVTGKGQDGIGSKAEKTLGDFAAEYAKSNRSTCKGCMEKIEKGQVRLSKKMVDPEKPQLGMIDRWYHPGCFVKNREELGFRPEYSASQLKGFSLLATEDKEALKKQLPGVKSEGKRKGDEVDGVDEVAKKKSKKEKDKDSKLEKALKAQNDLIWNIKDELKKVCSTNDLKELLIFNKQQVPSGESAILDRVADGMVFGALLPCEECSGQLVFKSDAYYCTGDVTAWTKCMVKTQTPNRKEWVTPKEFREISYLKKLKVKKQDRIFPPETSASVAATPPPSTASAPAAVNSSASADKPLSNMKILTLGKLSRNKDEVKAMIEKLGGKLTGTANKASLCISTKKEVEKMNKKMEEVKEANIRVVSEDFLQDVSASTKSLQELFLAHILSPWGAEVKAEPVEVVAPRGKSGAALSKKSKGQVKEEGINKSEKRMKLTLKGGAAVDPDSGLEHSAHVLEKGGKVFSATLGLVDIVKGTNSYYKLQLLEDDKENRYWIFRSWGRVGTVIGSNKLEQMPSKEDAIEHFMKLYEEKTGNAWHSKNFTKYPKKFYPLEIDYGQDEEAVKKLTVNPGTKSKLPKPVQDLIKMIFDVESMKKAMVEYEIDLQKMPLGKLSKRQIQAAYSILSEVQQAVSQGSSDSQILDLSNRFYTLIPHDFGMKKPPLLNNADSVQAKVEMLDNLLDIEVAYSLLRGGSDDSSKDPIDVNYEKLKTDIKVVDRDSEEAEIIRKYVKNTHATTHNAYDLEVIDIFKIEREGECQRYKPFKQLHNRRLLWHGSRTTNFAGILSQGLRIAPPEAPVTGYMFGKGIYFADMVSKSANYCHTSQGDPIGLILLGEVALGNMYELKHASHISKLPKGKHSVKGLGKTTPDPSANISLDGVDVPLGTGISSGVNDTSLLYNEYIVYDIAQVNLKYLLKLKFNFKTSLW
# T1 sequence (Q86W56 whole entry): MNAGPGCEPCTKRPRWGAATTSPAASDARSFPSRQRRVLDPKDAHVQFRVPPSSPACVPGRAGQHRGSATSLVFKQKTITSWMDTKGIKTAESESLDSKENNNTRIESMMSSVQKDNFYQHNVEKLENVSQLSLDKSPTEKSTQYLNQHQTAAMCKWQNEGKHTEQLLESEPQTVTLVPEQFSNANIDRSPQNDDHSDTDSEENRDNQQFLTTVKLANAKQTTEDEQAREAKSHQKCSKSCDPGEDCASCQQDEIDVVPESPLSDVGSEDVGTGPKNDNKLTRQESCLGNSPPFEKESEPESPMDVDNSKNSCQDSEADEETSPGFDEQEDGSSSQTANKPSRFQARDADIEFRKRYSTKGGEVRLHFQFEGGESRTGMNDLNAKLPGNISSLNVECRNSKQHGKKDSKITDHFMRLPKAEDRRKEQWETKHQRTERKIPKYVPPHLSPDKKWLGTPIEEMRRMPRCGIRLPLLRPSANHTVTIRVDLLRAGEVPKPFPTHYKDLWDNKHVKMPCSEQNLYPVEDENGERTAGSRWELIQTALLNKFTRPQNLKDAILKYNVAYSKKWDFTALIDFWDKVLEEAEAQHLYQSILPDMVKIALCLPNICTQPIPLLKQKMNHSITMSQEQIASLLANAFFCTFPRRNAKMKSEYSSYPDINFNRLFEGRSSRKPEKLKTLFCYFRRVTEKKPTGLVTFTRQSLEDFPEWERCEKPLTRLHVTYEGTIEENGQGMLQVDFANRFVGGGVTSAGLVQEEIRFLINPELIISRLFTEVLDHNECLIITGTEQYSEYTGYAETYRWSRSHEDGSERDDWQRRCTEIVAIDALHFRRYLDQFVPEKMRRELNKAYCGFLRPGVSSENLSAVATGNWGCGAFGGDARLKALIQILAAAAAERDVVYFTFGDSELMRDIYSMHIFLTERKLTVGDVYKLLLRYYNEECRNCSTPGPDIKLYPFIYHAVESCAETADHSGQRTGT
# Sequence of Cytochrome P450 2C9 (P11712 whole entry): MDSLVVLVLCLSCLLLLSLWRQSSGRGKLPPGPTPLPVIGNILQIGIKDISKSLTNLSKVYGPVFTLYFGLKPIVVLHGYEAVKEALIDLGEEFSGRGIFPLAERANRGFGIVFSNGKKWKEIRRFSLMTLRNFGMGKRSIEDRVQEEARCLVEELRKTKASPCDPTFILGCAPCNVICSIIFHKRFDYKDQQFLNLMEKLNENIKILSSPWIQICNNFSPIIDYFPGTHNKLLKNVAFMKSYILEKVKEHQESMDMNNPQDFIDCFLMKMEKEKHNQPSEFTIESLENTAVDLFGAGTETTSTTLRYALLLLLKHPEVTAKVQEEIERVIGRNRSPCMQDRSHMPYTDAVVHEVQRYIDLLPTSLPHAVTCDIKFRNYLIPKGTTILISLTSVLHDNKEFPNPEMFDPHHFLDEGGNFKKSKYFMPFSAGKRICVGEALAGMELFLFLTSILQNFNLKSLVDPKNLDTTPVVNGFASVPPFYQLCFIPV
# Sequence of Cytochrome P450 2C19 (P33261 whole entry): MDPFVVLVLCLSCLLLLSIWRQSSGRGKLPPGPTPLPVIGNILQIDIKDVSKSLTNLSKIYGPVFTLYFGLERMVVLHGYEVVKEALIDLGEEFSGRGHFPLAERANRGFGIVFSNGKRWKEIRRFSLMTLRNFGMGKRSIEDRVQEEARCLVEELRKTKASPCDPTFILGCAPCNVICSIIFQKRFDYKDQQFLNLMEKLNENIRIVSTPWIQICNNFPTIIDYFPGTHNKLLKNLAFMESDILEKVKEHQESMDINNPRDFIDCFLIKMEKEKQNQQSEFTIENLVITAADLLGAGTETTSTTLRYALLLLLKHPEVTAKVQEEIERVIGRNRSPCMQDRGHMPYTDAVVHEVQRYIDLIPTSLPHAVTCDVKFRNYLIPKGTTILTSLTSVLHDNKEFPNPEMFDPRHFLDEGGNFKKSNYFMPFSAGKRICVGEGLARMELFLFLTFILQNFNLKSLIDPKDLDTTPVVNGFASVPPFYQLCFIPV
# Sequence of Cytochrome P450 3A4 (P08684 whole entry): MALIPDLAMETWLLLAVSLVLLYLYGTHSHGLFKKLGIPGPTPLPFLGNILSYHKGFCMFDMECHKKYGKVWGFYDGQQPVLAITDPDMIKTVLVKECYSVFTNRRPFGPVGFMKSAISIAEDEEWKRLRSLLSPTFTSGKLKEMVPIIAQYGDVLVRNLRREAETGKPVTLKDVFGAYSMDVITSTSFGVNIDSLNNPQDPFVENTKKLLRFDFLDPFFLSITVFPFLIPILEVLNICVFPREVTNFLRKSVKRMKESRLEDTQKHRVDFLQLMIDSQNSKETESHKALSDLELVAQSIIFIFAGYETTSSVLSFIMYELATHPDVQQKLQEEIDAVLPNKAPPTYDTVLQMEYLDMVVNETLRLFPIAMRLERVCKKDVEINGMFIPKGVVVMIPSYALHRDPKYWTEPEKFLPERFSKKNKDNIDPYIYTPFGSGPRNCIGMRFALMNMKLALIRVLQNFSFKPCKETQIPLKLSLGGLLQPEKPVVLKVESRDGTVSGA
# Sequence of Cytochrome P450 2D6 (P10635 whole entry): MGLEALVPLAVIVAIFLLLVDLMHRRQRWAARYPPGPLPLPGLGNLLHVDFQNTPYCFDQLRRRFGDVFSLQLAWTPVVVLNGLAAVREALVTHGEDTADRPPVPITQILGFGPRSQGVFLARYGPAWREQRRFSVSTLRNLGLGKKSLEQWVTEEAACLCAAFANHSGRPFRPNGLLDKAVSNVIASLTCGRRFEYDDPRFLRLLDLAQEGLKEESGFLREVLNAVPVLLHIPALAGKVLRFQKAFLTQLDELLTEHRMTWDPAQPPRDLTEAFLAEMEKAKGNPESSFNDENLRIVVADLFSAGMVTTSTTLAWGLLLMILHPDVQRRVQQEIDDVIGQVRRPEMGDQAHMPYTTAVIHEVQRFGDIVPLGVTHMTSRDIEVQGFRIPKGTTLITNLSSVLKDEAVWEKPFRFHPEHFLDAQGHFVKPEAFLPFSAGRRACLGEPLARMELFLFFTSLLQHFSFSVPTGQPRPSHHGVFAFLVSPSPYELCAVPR
Compound,EC50 [1],EC50 [2],microsomal CLint [3],microsomal CLint [4],further results
CC1(NS(=O)(=O)c2ccc3c(c2)c(=O)n(CC#N)c(=O)n3CC2CC2)CC1,1.1 µM,0.27 µM,17 µL/min/mg,36 µL/min/mg,–
Cc1cc(Cn2c(=O)n(CC#N)c(=O)c3cc(S(=O)(=O)NC4(C)CC4)ccc32)n(C)n1,0.56 µM,0.28 µM,20 µL/min/mg,–,–
CCn1c(=O)n(Cc2cc(C)no2)c(=O)c2cc(S(=O)(=O)NC3(C)CC3)ccc21,0.12 µM,0.33 µM,26 µL/min/mg,–,–
Cc1cc(Cn2c(=O)c3cc(S(=O)(=O)NC4(C)CC4)ccc3n(CC3COC3)c2=O)on1,0.28 µM,0.34 µM,19 µL/min/mg,22 µL/min/mg,bioavailability [5]: 25%; selectivity ratio [6]: > 100; IC50 (CYP1A): > 25 µM; clearance [7]: 10 L/h/kg; efflux ratio [8]: 21; Vd [9]: 2.5 L/kg; IC50 (Cytochrome P450 2C9): > 25 µM; Papp A→B [10]: 19 nm/s; IC50 (Cytochrome P450 2D6): > 25 µM; hepatocyte CLint [11]: 25 µL/min/1e6 cells; AUC [12]: 0.09 µg·h/mL; IC50 (Cytochrome P450 2C19): > 25 µM; solubility [13]: > 100 µM; IC50 (Cytochrome P450 3A4): > 25 µM; half-life [14]: 12 min
Cn1cc(Cn2c(=O)c3cc(S(=O)(=O)NC4(C)CC4)ccc3n(CC3COC3)c2=O)cn1,0.25 µM,0.069 µM,9.2 µL/min/mg,16 µL/min/mg,bioavailability [5]: 41%; selectivity ratio [6]: > 100; IC50 (CYP1A): > 10 µM; clearance [7]: 4 L/h/kg; efflux ratio [8]: 34; Vd [9]: 1.4 L/kg; IC50 (Cytochrome P450 2C9): > 10 µM; Papp A→B [10]: 10 nm/s; IC50 (Cytochrome P450 2D6): > 10 µM; hepatocyte CLint [11]: 24 µL/min/1e6 cells; AUC [12]: 0.25 µg·h/mL; IC50 (Cytochrome P450 2C19): > 10 µM; solubility [13]: > 100 µM; IC50 (Cytochrome P450 3A4): > 10 µM; half-life [14]: 22 min
Cc1cc(Cn2c(=O)c3cc(S(=O)(=O)NC4(C)CC4)ccc3n(CC3CC3)c2=O)on1,0.049 µM,0.055 µM,80 µL/min/mg,–,–
Cc1cc(Cn2c(=O)n(Cc3cnc(C)s3)c(=O)c3cc(S(=O)(=O)NC4(C)CC4)ccc32)n(C)n1,0.037 µM,0.026 µM,79 µL/min/mg,–,selectivity ratio [6]: > 100
C#CCn1c(=O)n(CC#N)c(=O)c2cc(S(=O)(=O)NC3(C)CC3)ccc21,0.27 µM,0.25 µM,10 µL/min/mg,63 µL/min/mg,–
CCn1c(=O)n(Cc2nnc(C)s2)c(=O)c2cc(S(=O)(=O)NC3(C)CC3)ccc21,0.12 µM,0.24 µM,17 µL/min/mg,30 µL/min/mg,–
Cn1c(=O)c2cc(S(=O)(=O)NC3(C)CC3)ccc2n(C)c1=O,1.8 µM,3.9 µM,–,–,solubility kinetic [15]: > 100 µM; Activity (HeLa): > 30 µM; logD [16]: 1.73
C#CCn1c(=O)n(Cc2cnc(C)s2)c(=O)c2cc(S(=O)(=O)NC3(C)CC3)ccc21,0.082 µM,0.045 µM,100 µL/min/mg,–,–
CC(C)(C)NS(=O)(=O)c1ccc2c(c1)C(=O)c1ccccc1C2=O,30 µM,81 µM,–,–,solubility kinetic [15]: 20 µM; Activity (HeLa): 16 µM
Cc1ncc(Cn2c(=O)c3cc(S(=O)(=O)NC4(C)CC4)ccc3n(Cc3sc(C)nc3C)c2=O)s1,0.0092 µM,0.0048 µM,140 µL/min/mg,–,–
Cn1c(=O)c2cc(S(=O)(=O)NC3(C)CC3)ccc2n(CC2CC2)c1=O,0.62 µM,0.44 µM,–,–,EC50 [17]: > 100 µM; selectivity ratio [6]: > 100; EC50 [18]: > 150 µM
Cc1ncc(Cn2c(=O)c3cc(S(=O)(=O)NC4(C)CC4)ccc3n(CC3CC3)c2=O)s1,0.028 µM,0.019 µM,160 µL/min/mg,–,EC50 [17]: > 100 µM; EC50 [18]: > 150 µM
Cc1cc(Cn2c(=O)n(Cc3nnc(C)s3)c(=O)c3cc(S(=O)(=O)NC4(C)CC4)ccc32)n(C)n1,0.27 µM,0.064 µM,15 µL/min/mg,35 µL/min/mg,–
Cc1cc(Cn2c(=O)n(Cc3cnn(C)c3)c(=O)c3cc(S(=O)(=O)NC4(C)CC4)ccc32)n(C)n1,0.088 µM,0.023 µM,34 µL/min/mg,–,EC50 [17]: > 100 µM; selectivity ratio [6]: > 100; EC50 [18]: > 150 µM
C#CCn1c(=O)n(Cc2cc(C)no2)c(=O)c2cc(S(=O)(=O)NC3(C)CC3)ccc21,0.076 µM,0.1 µM,72 µL/min/mg,–,–
Cc1cc(Cn2c(=O)c3cc(S(=O)(=O)NC4(C)CC4)ccc3n(Cc3cc(C)nn3C)c2=O)on1,0.12 µM,0.038 µM,37 µL/min/mg,–,–
